This passage reports self-cleavage results from the RNAGym collection of RNA variant scans (doi:10.1002/anie.201605470).

B1: Osa-1-4 twister ribozyme (parent)
chain: CCGCCUAACACUGCCAAUGCCGGUCCCAAGCCCGGAUAAAAGUGGAGGGGGCGG

In this series the parent is B1. Put plainly: self-cleavage, relative activity (ratio to wild type); higher = more cleavage; co-transcriptional. Summed up: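 A DNA template for a 54-nucleotide Oryza sativa twister ribozyme was synthesised with 97 % wild-type base and 1 % of each other base at the 48 positions downstream of the cleavage site. It was transcribed in vitro for 2 h at 37 °C, allowing co-transcriptional self-cleavage, then reverse-transcribed with a template-switching oligonucleotide, PCR-amplified and deep-sequenced. Cleavage status was scored from reads with or without upstream sequence. Relative activity is fraction cleaved normalised to wild type.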
With CCGCCUAACACCGCCAAUGUCGGUCCCAAGCCCGGAUAAAAGUGGAGGGGGCGG [C20U U12C], the self-cleavage is 0.49. Consider CCGCCUAACACGGCCAAUGUCGGUCCCAAGCCCGGAUAAAAGUGGAGGGGGCGG [C20U U12G], for which the self-cleavage is 0.46. CCGCCUAACACUGCCAAUGUCGGUCCUAAGCCCGGAUAAAAGUGGAGGGGGCGG [C20U C27U]: the self-cleavage was determined as 0.26. Consider CCGCCUAACACUGCCAAUGUCGGUCCCAAGCCCGCAUAAAAGUGGAGGGGGCGG [C20U G35C], for which the self-cleavage amounted to 0.93. To CCGCCUAACACUGCCAAUGUCGGUCCCAAGCCCGAAUAAAAGUGGAGGGGGCGG [C20U G35A] belongs 1; to CCGCCUAACACUGCCAAUGUCGGUCCCAAGCCCGUAUAAAAGUGGAGGGGGCGG [C20U G35U], 1; to CCGCCUAACACUGCCAAUGUCGGUCCCAAGCCUGGAUAAAAGUGGAGGGGGCGG [C20U C33U], 0.77.

As to CCGCCUAACACUGCCAAUGUCGGUCCCAAGCCAGGAUAAAAGUGGAGGGGGCGG [C20U C33A], the self-cleavage is 0.11.

Regarding CCGCCUAACACUGCCAAUGUCGGUCCCAAGCCGGGAUAAAAGUGGAGGGGGCGG [C20U C33G], the self-cleavage was determined as 0.07. For the variant CCGCCUAACACUGCCAAUGUCGGUCCCAAGCCCGGAUAAAAGUGAAGGGGGCGG [C20U G45A], the self-cleavage came to 0.35. For the variant CCGCCUAACACUGCCAAUGUCGGUCCCAAGCCCGGAUAAAAGUGUAGGGGGCGG [C20U G45U], the self-cleavage was determined as 0.14.

CCGCCUAACACUGCCAAUGUCGGUCCCAAGCCCGGAUAAAAGUGCAGGGGGCGG [C20U G45C]: the self-cleavage came to 0.06.

As to CCGCCUAACACUGCCAAUGUCGGUCCCAAGCCCGGAUAAAAGUGGAGGUGGCGG [C20U G49U], the self-cleavage came out at 0.13.

As for CCGCCUAACACUGCCAAUGUCGGUCCCAAGCCCGGAUAAAAGUGGAGGAGGCGG [C20U G49A], the self-cleavage is 0.16.

In the case of CCGCCUAACACUGCCAAUGUCGGUCCCAAGCCCGGAUAAAAGUGGAGGCGGCGG [C20U G49C], the self-cleavage amounted to 0.11.

As for CCGCCUAACACUGCCAAUGUCGGUCCCAAGCCCGGAUAAAAGUGGACGGGGCGG [C20U G47C], the self-cleavage was 0.15.

With CCGCCUAACACUGCCAAUGUCGGUCCCAAGCCCGGAUAAAAGUGGAUGGGGCGG [C20U G47U], the self-cleavage is 0.29. Regarding CCGCCUAACACUGCCAAUGUCGGUCCCAAGCCCGGAUAAAAGUGGAAGGGGCGG [C20U G47A], the self-cleavage is 0.28. To CCGCCUAACACUGCCAAUGCAGGUCUCAAGCCCGGAUAAAAGUGGAGGGGGCGG [C21A C26U] belongs 0.2; to CCGCCUAACACUGCCAAUGCAGGUCACAAGCCCGGAUAAAAGUGGAGGGGGCGG [C21A C26A], 0.05; to CCGCCUAACACUGCCAAUGCAGGUCGCAAGCCCGGAUAAAAGUGGAGGGGGCGG [C21A C26G], 0.09.

In the case of CCGCCUAACACUUCCAAUGUCGGUCCCAAGCCCGGAUAAAAGUGGAGGGGGCGG [C20U G13U], the self-cleavage came to 0.04. With CCGCCUAACACUACCAAUGUCGGUCCCAAGCCCGGAUAAAAGUGGAGGGGGCGG [C20U G13A], the self-cleavage is 0.15. As for CCGCCUAACACUCCCAAUGUCGGUCCCAAGCCCGGAUAAAAGUGGAGGGGGCGG [C20U G13C], the self-cleavage was determined as 0.02.

Consider CCGCCUAACACUGCCAAUGUCGGUCCCAAGCCCGGAUAAAAGUGGAGUGGGCGG [C20U G48U], for which the self-cleavage was 0.1. Next, CCGCCUAACACUGCCAAUGUCGGUCCCAAGCCCGGAUAAAAGUGGAGAGGGCGG [C20U G48A]: 0.1; CCGCCUAACACUGCCAAUGUCGGUCCCAAGCCCGGAUAAAAGUGGAGCGGGCGG [C20U G48C]: 0.1. Take CCGCCUAACACUGCCAAAGUCGGUCCCAAGCCCGGAUAAAAGUGGAGGGGGCGG [C20U U18A]: the self-cleavage came out at 0.86. As to CCGCCUAACACUGCCAACGUCGGUCCCAAGCCCGGAUAAAAGUGGAGGGGGCGG [C20U U18C], the self-cleavage came to 0.87.

On to CCGCCUAACACUGCCAAGGUCGGUCCCAAGCCCGGAUAAAAGUGGAGGGGGCGG [C20U U18G], for which the self-cleavage was 0.82. Consider CCGCCUAACACUGCCAAUGUCGGUCCCAAGCCCGGAUAAAAGUGGAGGGGGCGU [C20U G54U], for which the self-cleavage was 0.85.

Consider CCGCCUAACACUGCCAAUGUCGGUCCCAAGCCCGGAUAAAAGUGGAGGGGGCGC [C20U G54C], for which the self-cleavage stood at 0.84. Regarding CCGCCUAACACUGCCAAUGUCGGUCCCAAGCCCGGAUAAAAGUGGAGGGGGCGA [C20U G54A], the self-cleavage was determined as 0.75. Take CCGCCUAACACUGCCAAUGUCGGUCCCAAGCCCGGAUAAAAGUGGAGGGGGCAG [C20U G53A]: the self-cleavage worked out at 0.75. CCGCCUAACACUGCCAAUGUCGGUCCCAAGCCCGGAUAAAAGUGGAGGGGGCUG [C20U G53U]: the self-cleavage was 0.38.

Take CCGCCUAACACUGCCAAUGUCGGUCCCAAGCCCGGAUAAAAGUGGAGGGGGCCG [C20U G53C]: the self-cleavage amounted to 0.09.

On to CCGCCUAACACUGCCAAUGUCGGUCCCAAGCCCGGAUAAAACUGGAGGGGGCGG [C20U G42C], for which the self-cleavage stood at 0.22. Take CCGCCUAACACUGCCAAUGUCGGUCCCAAGCCCGGAUAAAAUUGGAGGGGGCGG [C20U G42U]: the self-cleavage amounted to 0.1.

With CCGCCUAACACUGCCAAUGUCGGUCCCAAGCCCGGAUAAAAAUGGAGGGGGCGG [C20U G42A], the self-cleavage was found to be 0.62. Turning to CCGCCUAAAACUGCCAAUGCAGGUCCCAAGCCCGGAUAAAAGUGGAGGGGGCGG [C21A C9A], the self-cleavage stood at 0.07.

On to CCGCCUAAGACUGCCAAUGCAGGUCCCAAGCCCGGAUAAAAGUGGAGGGGGCGG [C21A C9G], for which the self-cleavage is 0.11. Next, CCGCCUAAUACUGCCAAUGCAGGUCCCAAGCCCGGAUAAAAGUGGAGGGGGCGG [C21A C9U]: 0.1; CCGCCUAACACUGCCAAUGUCCGUCCCAAGCCCGGAUAAAAGUGGAGGGGGCGG [C20U G22C]: 0.06; CCGCCUAACACUGCCAAUGUCAGUCCCAAGCCCGGAUAAAAGUGGAGGGGGCGG [C20U G22A]: 0.6.

On to CCGCCUAACACUGCCAAUGUCUGUCCCAAGCCCGGAUAAAAGUGGAGGGGGCGG [C20U G22U], for which the self-cleavage was 0.5. Consider CCGCCUAACACUGCCAAUGCAGGUCCCAAGCCCGGAUAAAAGUGGAGGGGGCGG [C21A], for which the self-cleavage was 0.93. To CCGCCUAACACUGCCAAUCUCGGUCCCAAGCCCGGAUAAAAGUGGAGGGGGCGG [C20U G19C] belongs 0.18; to CCGCCUAACACUGCCAAUUUCGGUCCCAAGCCCGGAUAAAAGUGGAGGGGGCGG [C20U G19U], 0.65. Turning to CCGCCUAACACUGCCAAUAUCGGUCCCAAGCCCGGAUAAAAGUGGAGGGGGCGG [C20U G19A], the self-cleavage was 0.9.
